Results from ChEMBL document CHEMBL1139836, “Development of orally bioavailable and CNS penetrant biphenylaminocyclopropane carboxamide bradykinin B1 receptor antagonists” (J Med Chem, 2007).
Several values for one entry are separate records, joined by “and”; a condition that tells them apart may be missing. Identical values can stand only once.

Legend:
[1] = biological target: T1, B2 bradykinin receptor (Homo sapiens, UniProt P30411); test: Inhibition of human bradykinin B2 receptor
T1 sequence (P30411 whole entry): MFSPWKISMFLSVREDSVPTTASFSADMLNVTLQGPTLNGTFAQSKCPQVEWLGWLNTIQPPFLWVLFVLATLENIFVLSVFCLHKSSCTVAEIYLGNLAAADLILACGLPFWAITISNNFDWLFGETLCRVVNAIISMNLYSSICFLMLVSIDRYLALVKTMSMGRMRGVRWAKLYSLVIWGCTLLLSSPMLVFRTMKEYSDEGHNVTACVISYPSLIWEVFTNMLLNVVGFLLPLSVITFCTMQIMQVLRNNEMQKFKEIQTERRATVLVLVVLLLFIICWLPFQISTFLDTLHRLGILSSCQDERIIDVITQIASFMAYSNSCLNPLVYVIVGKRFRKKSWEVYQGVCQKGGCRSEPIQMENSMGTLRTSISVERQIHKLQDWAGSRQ
Summary of the method: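 Human B2 receptor expressed in CHO cells, membrane binding with 1 nM [3H]bradykinin, 2% DMSO final, 60 min at 22 °C, then filtered and counted. Nonspecific binding defined with 1 µM bradykinin. Ki reported.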

[2] = test system: LLC-PK1; test: Ratio of transport from basolateral to apical over apical to basolateral in LLC-PK1 cells expressing human MDR1; type: ADME, cell-based, Sus scrofa; conditions: pig
Summary of the method: (§1)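 LLC-PK1 cells expressing human MDR1, grown in M199 with 10% FBS on 96-well filters and used on day 4. Equilibrated 30 min in HBSS with 1 mM HEPES, then test compound at 5 µM. 1 µM verapamil served as P-gp substrate control. Transport in both directions measured in triplicate by LC/MS/MS or scintillation.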

[3] = biological target: T2, B1 bradykinin receptor (Homo sapiens, UniProt P46663); test: Displacement of [3H]des-Arg10 Leu9 kallidin from human bradykinin B1 receptor expressed in CHO cells; type: cell-based
T2 sequence (P46663 whole entry): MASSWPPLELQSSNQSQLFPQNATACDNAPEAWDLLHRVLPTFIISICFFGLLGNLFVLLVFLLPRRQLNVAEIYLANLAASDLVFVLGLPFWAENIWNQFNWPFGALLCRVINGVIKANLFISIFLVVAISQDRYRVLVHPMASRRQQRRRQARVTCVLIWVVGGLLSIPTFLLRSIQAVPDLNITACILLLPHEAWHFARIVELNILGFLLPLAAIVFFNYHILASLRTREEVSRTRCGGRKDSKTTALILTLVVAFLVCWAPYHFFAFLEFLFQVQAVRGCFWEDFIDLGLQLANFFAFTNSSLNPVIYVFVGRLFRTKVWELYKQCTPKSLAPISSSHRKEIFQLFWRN
Summary of the method: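 Membranes from CHO cells stably expressing human B1, used at 0.2 mg/mL protein in pH 7.4 HEPES/NaCl/KCl buffer with 100 nM enalaprilat, 140 µg/mL bacitracin and 0.1% BSA. Radioligand 0.2 nM [3H]des-arg10 leu9 kallidin, 2% DMSO final, incubated 60 min at 22 °C, then filtered and counted. Nonspecific binding defined with 1 µM des-arg10 kallidin. Ki values, at least two experiments averaged.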

[4] = test system: human MDR1 (P-gp); test: (§2) Apparent permeability in LLC-PK1 cells expressing human MDR1; type: ADME, cell-based, Sus scrofa; conditions: pig, LLC-PK1; summary of the method: as §1
[5] = Lipophilicity, Log P of the compound; type: physicochemical; conditions: octanol/water
[6] = Half life in Sprague-Dawley rat at 10 mg/kg, po and 2 mg/kg, iv; type: ADME, organism-based; conditions: in vivo
Summary of the method: (§3)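 Sprague-Dawley rats, n = 3, dosed orally at 10 mg/kg and iv at 2 mg/kg. F% from oral versus iv exposure; half-life in hours, clearance in mL/min/kg.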

[7] = biological target: T2, B1 bradykinin receptor; test: Activity at human bradykinin B1 receptor assessed as inhibition of Des-arg kallidin-induced increase of cytosolic calcium in CHO cells by FLIPR; type: functional, cell-based
Summary of the method: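 CHO cells stably expressing human B1 receptor, seeded 25 000/well and grown overnight at 37 °C, then loaded 60 min at 37 °C with 4 µM fluo-3 AM and 1 mM probenecid. Antagonist added 2 min before 3 nM des-arg10 kallidin, run at 37 °C. At least eight concentrations per curve give IC50. At least two experiments averaged.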

[8] = Clearance in Sprague-Dawley rat at 10 mg/kg, po and 2 mg/kg, iv; type: ADME, organism-based; conditions: in vivo; summary of the method: as §3
[9] = Oral bioavailability in Sprague-Dawley rat at 10 mg/kg, po and 2 mg/kg, iv; type: ADME, organism-based; conditions: in vivo; summary of the method: as §3
[10] = Half life in rhesus monkey at 3 mg/kg, po and 1 mg/kg, iv; type: ADME, organism-based, Macaca mulatta; conditions: in vivo
Summary of the method: (§4)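 Rhesus monkeys, n = 2, dosed orally at 3 mg/kg and iv at 1 mg/kg. F%, half-life in hours, clearance in mL/min/kg.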

[11] = Clearance in rhesus monkey at 3 mg/kg, po and 1 mg/kg, iv; type: ADME, organism-based, Macaca mulatta; conditions: in vivo; summary of the method: as §4
[12] = Clearance in Mongrel dog at 3 mg/kg, po and 1 mg/kg, iv; type: ADME, organism-based, Canis lupus familiaris; conditions: in vivo
Summary of the method: (§5)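 Mongrel dogs, n = 2, dosed orally at 3 mg/kg and iv at 1 mg/kg. F%, half-life in hours, clearance in mL/min/kg.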

[13] = Half life in Mongrel dog at 3 mg/kg, po and 1 mg/kg, iv; type: ADME, organism-based, Canis lupus familiaris; conditions: in vivo; summary of the method: as §5
[14] = Oral bioavailability in rhesus monkey at 3 mg/kg, po and 1 mg/kg, iv; type: ADME, organism-based, Macaca mulatta; conditions: in vivo; summary of the method: as §4
[15] = Oral bioavailability in Mongrel dog at 3 mg/kg, po and 1 mg/kg, iv; type: ADME, organism-based, Canis lupus familiaris; conditions: in vivo; summary of the method: as §5
[16] = test system: Liver microsomes; test: Stability in rat liver microsomes; type: ADME, Microsome
[17] = Stability in dog liver microsomes; type: ADME, Canis lupus familiaris, Microsome
[18] = Stability in rat hepatocytes; type: ADME, cell-based, Hepatocyte
[19] = Stability in human hepatocytes; type: ADME, cell-based, Hepatocyte
[20] = test system: Liver microsomes; test: Stability in human liver microsomes; type: ADME, Microsome
[21] = Stability in monkey liver microsomes; type: ADME, Macaca mulatta, Microsome; conditions: rhesus monkey
[22] = test system: LLC-PK1; test: as §2; type: ADME, cell-based, Sus scrofa; conditions: pig, llc-pk1; summary of the method: as §1

IC50 [1]	Ratio [2]	Ki [3]	Papp [4]	half-life [6]	clearance [8]	bioavailability [9]	SMILES	further results
–	15.5	62.5 nM	19 ×10⁻⁶ cm/s	–	–	–	C[C@@H](NC(=O)C1(NC(=O)C(F)(F)F)CC1)c1ccc(-c2cccc(F)c2-c2nnnn2C)cc1F	–
> 10000 nM	–	119 nM	–	–	–	–	COC(=O)c1c(F)cccc1-c1ccc(CNC(=O)C2(NC(=O)C(C)(Cl)Cl)CC2)c(F)c1	–
–	2	1.44 nM	32 ×10⁻⁶ cm/s	2.6 h	10 mL/min/kg	30%	C[C@@H](NC(=O)C1(NC(=O)C(F)(F)F)CC1)c1ccc(-c2cccc(F)c2C(F)(F)F)cc1F	IC50 [7]: 7.3 nM
–	8.6	0.93 nM	21 ×10⁻⁶ cm/s	–	–	–	COC(=O)c1c(F)cccc1-c1ccc([C@@H](C)NC(=O)C2(NC(C)=O)CC2)c(F)c1	–
> 10000 nM	2.2	2.95 nM	31 ×10⁻⁶ cm/s	–	–	–	COC(=O)c1c(F)cccc1-c1ccc(CNC(=O)C2(NC(=O)C(F)(F)C(F)(F)F)CC2)c(F)c1	–
–	–	0.6 nM	–	0.7 h	11 mL/min/kg	48%	C[C@@H](NC(=O)C1(NC(=O)C(F)(F)F)CC1)c1ccc(-c2cccc(F)c2-c2nnn(C)n2)cc1F	IC50 [7]: 0.65 nM
–	–	1.35 nM	–	1.1 h	8.4 mL/min/kg	45%	CCOC(=O)c1c(Cl)cccc1-c1ccc([C@@H](C)NC(=O)C2(NC(=O)C(F)(F)F)CC2)c(F)c1	IC50 [7]: 9.1 nM
–	2.5	0.81 nM	34 ×10⁻⁶ cm/s	–	–	–	COC(=O)c1c(F)cccc1-c1ccc([C@@H](C)NC(=O)C2(NC(=O)C(F)(F)Cl)CC2)c(F)c1	–
> 10000 nM	–	2.8 nM	–	–	–	–	COC(=O)c1c(F)cccc1-c1ccc(CNC(=O)C2(NC(=O)C(F)Cl)CC2)c(F)c1 (stereo unspecified)	–
> 10000 nM	18.4	0.81 nM	23 ×10⁻⁶ cm/s	–	–	–	COC(=O)c1c(F)cccc1-c1ccc(CNC(=O)C2(NC(=O)CC(F)(F)F)CC2)c(F)c1	logP [5]: 2.9
–	–	0.66 nM	–	0.7 h	12 mL/min/kg	50%	C[C@@H](NC(=O)C1(NC(=O)C(F)(F)F)CC1)c1ccc(-c2cccc(Cl)c2-c2nnn(C)n2)cc1F	–
> 10000 nM	6.3	11.6 nM	24 ×10⁻⁶ cm/s	–	–	–	COC(=O)c1c(F)cccc1-c1ccc(CNC(=O)C2(NC(C)=O)CC2)c(F)c1	–
–	5.6	0.51 nM	37 ×10⁻⁶ cm/s	0.35 h	28 mL/min/kg	27%	Cc1noc(-c2c(F)cccc2-c2ccc([C@@H](C)NC(=O)C3(NC(=O)C(F)(F)F)CC3)c(F)c2)n1	half-life [10]: 2.9 h; clearance [11]: 15 mL/min/kg; IC50 [7]: 0.89 nM; clearance [12]: 6 mL/min/kg; half-life [13]: 3.9 h; bioavailability [14]: 22%; bioavailability [15]: 35%
–	2.3	0.57 nM	28 ×10⁻⁶ cm/s	0.5 h	42 mL/min/kg	21%	COC(=O)c1c(F)cccc1-c1ccc([C@@H](C)NC(=O)C2(NC(=O)C(F)(F)F)CC2)c(F)c1	half-life [10]: 2.2 h; clearance [11]: 28 mL/min/kg; Stability [16]: Stable; Stability [17]: Stable; IC50 [7]: 1.9 nM; clearance [12]: 21 mL/min/kg; Stability [18]: Stable; half-life [13]: 1.7 h; Stability [19]: Stable; bioavailability [14]: 2%; Stability [20]: Stable; Stability [21]: Stable; bioavailability [15]: 5%
> 10000 nM	2.8	2.5 nM	29 ×10⁻⁶ cm/s	–	–	–	COC(=O)c1c(F)cccc1-c1ccc(CNC(=O)C2(NC(=O)C(F)(F)Cl)CC2)c(F)c1	–
–	–	22 nM	–	–	–	–	COC(=O)c1c(F)cccc1-c1ccc([C@H](C)NC(=O)C2(NC(=O)CC(F)(F)F)CC2)c(F)c1	–
–	2.2	10.3 nM	34 ×10⁻⁶ cm/s	–	–	–	COC(=O)c1ccccc1-c1ccc([C@@H](C)NC(=O)C2(NC(=O)C(F)(F)F)CC2)c(F)c1	–
> 10000 nM	2.8	0.54 nM	21 ×10⁻⁶ cm/s	–	–	–	COC(=O)c1c(F)cccc1-c1ccc(CNC(=O)C2(NC(=O)C(Cl)Cl)CC2)c(F)c1	logP [5]: 2.8
–	8.6	0.13 nM	25 ×10⁻⁶ cm/s	1.44 h	25 mL/min/kg	14%	COC(=O)c1c(F)cccc1-c1ccc([C@@H](C)NC(=O)C2(NC(=O)CC(F)(F)F)CC2)c(F)c1	–
–	1.6	1.95 nM	27 ×10⁻⁶ cm/s	–	–	–	CCC(=O)c1c(Cl)cccc1-c1ccc([C@@H](C)NC(=O)C2(NC(=O)C(F)(F)F)CC2)c(F)c1	–
–	1.4 and 3.7	1.6 nM and 0.68 nM	31 ×10⁻⁶ cm/s	0.34 h	27 mL/min/kg	44%	COC(=O)c1c(F)cccc1-c1ccc([C@@H](C)NC(=O)C2(NC(=O)C(F)(F)C(F)(F)F)CC2)c(F)c1	Papp [22]: 28 ×10⁻⁶ cm/s
> 10000 nM	3.4	13.5 nM	33 ×10⁻⁶ cm/s	–	–	–	COC(=O)c1c(F)cccc1-c1ccc(CNC(=O)C2(NC(=O)C(F)F)CC2)c(F)c1	logP [5]: 2.4
–	3.2	0.4 nM	31 ×10⁻⁶ cm/s	–	–	–	COC(=O)c1c(F)cccc1-c1ccc([C@@H](C)NC(=O)C2(NC(=O)C(F)F)CC2)c(F)c1	–

SMILES	IC50 [1]	Ratio [2]	Ki [3]	Papp [4]	half-life [6]	clearance [8]	bioavailability [9]	further results
COC(=O)c1c(F)cccc1-c1ccc(CNC(=O)C2(NC(=O)C(F)(F)F)CC2)c(F)c1	> 10000 nM	4.1	1.47 nM	23 ×10⁻⁶ cm/s	–	–	–	logP [5]: 2.7
